Test results: publication PMC2744100 (Journal of medicinal chemistry, 2009)
Like-named read-outs stand apart in the source and are kept apart here.

Key:
TCCYP51 [1] = target: T1, TCCYP51 (Trypanosoma cruzi, UniProt Q7Z1V1); settings: read-out: Kd of enzyme/substrate complex formation; preferred substrate; cited from earlier work
TCCYP51 [2] = target: T1, TCCYP51; assay: Spectral titration of TCCYP51; format: binding; settings: ligand-free maximum 417 nm
[3] = system: TC trypomastigotes and amastigotes; assay: Growth inhibition assay in TC cells; format: cell-based, Trypanosoma cruzi; settings: for Effect on parasites in cardiomyocytes at 20 μM: 20 μM compound; for Antiparasitic effect in both human forms of TC: pre-treatment of trypomastigotes, 1–50 μM
Outline: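 Trypomastigotes (10^6) pre-exposed 30 min to test compound in DMSO (1–50 μM) or DMSO alone. Then added in triplicate to rat cardiomyocyte monolayers, 10 parasites/cell, for 2 h. Unbound parasites were removed and cultures kept 72 h in DMEM + 10% FBS. T. cruzi per 200 cells and % infection were counted microscopically on Giemsa stain. Mean ± SD; Student t test versus DMSO.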

TCCYP51 [4] = target: T1, TCCYP51; assay: ESI-MS analysis of non-covalent interactions in TCCYP51; format: binding; settings: ESI-mass spectrometry, 20-HCl 100 μM
TC epimastigotes [5] = assay: TC cellular sterol analysis; format: cell-based, Trypanosoma cruzi; settings: 50 μM, TLC
TCCYP51 [6] = target: T1, TCCYP51; format: biochemical; settings: reconstituted enzyme reaction
[7] = system: rat cardiomyocyte monolayers; assay: Effect on cardiomyocyte monolayers in the growth inhibition assay; format: cell-based; settings: concentrations higher than 10 μM
TC epimastigotes [8] = settings: 1 μM; cited from earlier work
TC cells = settings: published values; cited from earlier work

T1 sequence (Q7Z1V1 whole entry): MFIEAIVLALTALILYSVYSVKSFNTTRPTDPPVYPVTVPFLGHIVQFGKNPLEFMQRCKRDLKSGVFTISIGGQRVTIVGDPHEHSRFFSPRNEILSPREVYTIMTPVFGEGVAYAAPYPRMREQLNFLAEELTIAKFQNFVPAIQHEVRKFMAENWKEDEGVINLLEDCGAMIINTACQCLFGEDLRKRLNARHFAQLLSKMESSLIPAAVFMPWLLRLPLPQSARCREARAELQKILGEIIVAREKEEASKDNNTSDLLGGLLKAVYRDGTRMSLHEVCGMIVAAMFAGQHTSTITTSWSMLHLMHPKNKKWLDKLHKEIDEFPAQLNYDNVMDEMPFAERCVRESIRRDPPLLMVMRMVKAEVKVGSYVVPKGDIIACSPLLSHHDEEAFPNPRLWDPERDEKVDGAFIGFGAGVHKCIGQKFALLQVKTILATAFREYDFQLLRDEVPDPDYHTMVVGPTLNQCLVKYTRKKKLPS

For `C=C(CC[C@@H](C)[C@H]1CC[C@@]2(C)C3=C(CC[C@]12C)[C@@]1(C)CC[C@H](O)C(C)(C)[C@@H]1CC3)C(C)C` [24-methylenedihydrolanosterol], the Kd (TCCYP51 [1]) is given as roughly 1 µM.

In the case of `CCC(C(=O)Nc1ccncc1)c1ccccc1` (centres unmarked) [Compound 5, 2-phenyl-N-pyridin-4-ylbutanamide], the “Spectral Response in TCCYP51, Soret band maximum” value (shortened to “Spectral Response in TCCYP51”) (TCCYP51 [2]) is reported as 422 nm.

For `O=C(Nc1ccncc1)C1c2ccccc2Oc2ccccc21` [Compound 7], the “Spectral Response in TCCYP51” value (TCCYP51 [2]) was 422 nm.

With `CC1CCC(C(=O)NC(Cc2c[nH]c3ccccc23)C(=O)Nc2ccncc2)CC1` (centres unmarked) [Compound 9] the “Spectral Response in TCCYP51” value (TCCYP51 [2]) was 422 nm, the “Effect on parasites in cardiomyocytes at 20 μM” value (shortened to “Effect on parasites”) ([3]; 72 h) was “practically eliminated from cardiomyocytes” and the “Antiparasitic effect in both human forms of TC” value (shortened to “Antiparasitic effect”) [3] was “clear dose-dependent antiparasitic effect”.

In the case of `COc1ccc2c(c1)c(CC(=O)Nc1cccnc1)c(C)n2C(=O)c1ccc(Cl)cc1` [Compound 12], the “Spectral Response in TCCYP51” value (TCCYP51 [2]) is reported as 422 nm.

With `COc1ccc2c(c1)c(CC(=O)NCc1ccccn1)c(C)n2C(=O)c1ccc(Cl)cc1` [Compound 13] the “Spectral Response in TCCYP51” value (TCCYP51 [2]) was 418 nm, the “Effect on parasites” value ([3]; 72 h) was “practically eliminated from cardiomyocytes” and the “Antiparasitic effect” value [3] was “clear dose-dependent antiparasitic effect”.

With `COc1ccc2c(c1)c(CC(=O)NCc1ccncc1)c(C)n2C(=O)c1ccc(Cl)cc1` [Compound 14] the “Spectral Response in TCCYP51” value (TCCYP51 [2]) was 422 nm.

In the case of `COc1ccc2c(c1)c(CC(=O)NC(C)c1ccncc1)c(C)n2C(=O)c1ccc(Cl)cc1` (centres unmarked) [Compound 15], the “Spectral Response in TCCYP51” value (TCCYP51 [2]) is reported as 422 nm.

In the case of `COc1ccc2c(c1)c(CC(=O)Nc1ccccn1)c(C)n2C(=O)c1ccc(Cl)cc1` [Compound 16], the “Spectral Response in TCCYP51” value (TCCYP51 [2]) is reported as 416 nm.

For `COc1ccc2c(c1)c(CC(=O)Nc1ncccn1)c(C)n2C(=O)c1ccc(Cl)cc1` [Compound 17], the “Spectral Response in TCCYP51” value (TCCYP51 [2]) was 417 nm.

With `COc1ccc2c(c1)c(CC(=O)NCc1ccc(Cl)nc1)c(C)n2C(=O)c1ccc(Cl)cc1` [Compound 18] the “Spectral Response in TCCYP51” value (TCCYP51 [2]) was 420 nm, the “Effect on parasites” value ([3]; 72 h) was “practically eliminated from cardiomyocytes” and the “Antiparasitic effect” value [3] was “clear dose-dependent antiparasitic effect”.

In the case of `COc1ccc2c(c1)c(CC(=O)NCc1ccc(C(F)(F)F)nc1)c(C)n2C(=O)c1ccc(Cl)cc1` [Compound 19], the “Spectral Response in TCCYP51” value (TCCYP51 [2]) is reported as 420 nm.

In the case of `COc1ccc2c(c1)c(CC(=O)NCCc1cccnc1)c(C)n2C(=O)c1ccc(Cl)cc1` [Compound 20], the “Binding stoichiometry to TCCYP51” value (TCCYP51 [4]) is reported as “simultaneous binding of two inhibitor molecules to the enzyme”, the “Effect on TC cellular sterol composition” value (TC epimastigotes [5]) is reported as “very similar effect on cellular sterol composition” and the “Spectral Response in TCCYP51” value (TCCYP51 [2]) is reported as 422 nm. The “Effect on parasites” value ([3]; 72 h) was “practically eliminated from cardiomyocytes”, the “ED50 (growth inhibition)” value ([3]; TC amastigotes in cardiomyocytes, 72 h) was less than 1 µM and the “Antiparasitic effect” value [3] was “clear dose-dependent antiparasitic effect”.

For `COc1ccc2c(c1)c(CC(=O)NCCc1cccc(Cl)c1)c(C)n2C(=O)c1ccc(Cl)cc1` [Compound 21], the “Spectral Response in TCCYP51” value (TCCYP51 [2]) was 419 nm, the “Character of TCCYP51 inhibition (reversibility)” value (TCCYP51 [6]) was “functionally irreversible” and the “Effect on cardiomyocyte monolayers” value [7] was “release cardiomyocyte monolayers at higher concentrations”.

In the case of `COc1ccc2c(c1)c(CC(=O)NCC(C)c1ccccc1)c(C)n2C(=O)c1ccc(Cl)cc1` (centres unmarked) [Compound 22], the “Spectral Response in TCCYP51” value (TCCYP51 [2]) is reported as 419 nm, the “Character of TCCYP51 inhibition (reversibility)” value (TCCYP51 [6]) is reported as “functionally irreversible” and the “Effect on cardiomyocyte monolayers” value [7] is reported as “release cardiomyocyte monolayers at higher concentrations”.

In the case of `O=C(NC(Cn1ccnc1)c1ccc(Cl)cc1Cl)c1ccc(-c2nnc(-c3ccccc3)o2)cc1` (centres unmarked) [SDZ-284629, N-(1-(2,4-dichlorophenyl)-2-(1H-imidazol-1-yl)ethyl)-4-(5-phenyl-1,3,4-oxadiazol-2-yl)benzamide], the “Effect on TC cellular sterol composition” value (TC epimastigotes [8]) is given as “the pathway practically stops at the stage of the C14-methylated sterol precursors”.

In the case of `O=C(Cn1ccnc1[N+](=O)[O-])NCc1ccccc1` [benznidazole], the “ED50 in TC cells” value (TC cells) is given as 25 to 50 µM.
